Source: paper PMC10685179 (RSC Advances, 2023)
Values after ≈ are worked out from the molar mass of the structure shown. Like-named read-outs stand apart in the source and are kept apart here.

How the values were obtained:
[1] = test system: C. albicans KA205; experiment: Agar well-diffusion, inhibition zone; type: cell-based, Candida albicans
In short: (§1)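 Clinical MDR isolates from complicated UTI patients. Suspensions were made in Tryptic Soya and Sabouraud broths from subcultures on Tryptic Soya and Sabouraud agar plates. Agar well diffusion followed CLSI guidelines, with test compounds applied at 10 μM in DMSO. Fosfomycin and fluconazole were positive controls and DMSO the negative control. Zone diameters were read in mm, in triplicate.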

[2] = test system: C. tropicalis KA205; experiment: Broth microdilution MIC and MFC; type: cell-based; conditions: Candida tropicalis; for MIC: KA205, 24 h; for MFC: KA205, read-out: MFC/MIC
[3] = test system: P. mirabilis KA320; experiment: Checkerboard microdilution synergy with fosfomycin; type: cell-based, Proteus mirabilis
[4] = test system: S. aureus KA112; experiment: Checkerboard microdilution synergy with fosfomycin; type: cell-based, Staphylococcus aureus
[5] = test system: C. tropicalis KA205; experiment: Agar well-diffusion, inhibition zone; type: cell-based, Candida tropicalis
In short: as §1

[6] = test system: E. faecalis KA247; experiment: Agar well-diffusion, inhibition zone; type: cell-based, Enterococcus faecalis; conditions: for zone of inhibition at 10 µM: Enterococcus faecalis, KA247, read-out: Average diameter of inhibition zone (ZI)
In short: as §1

[7] = test system: P. mirabilis KA320; experiment: Agar well-diffusion, inhibition zone; type: cell-based, Proteus mirabilis; conditions: for zone of inhibition at 10 µM: Proteus mirabilis, KA320, read-out: Average diameter of inhibition zone (ZI)
In short: as §1

[8] = test system: E. coli KA780; experiment: Agar well-diffusion, inhibition zone; type: cell-based, Escherichia coli; conditions: for Average diameter of inhibition zone (ZI): 10 μM (DMSO), mean of three ± SEM; for zone of inhibition at 10 µM: Escherichia coli, KA780, read-out: Average diameter of inhibition zone (ZI)
In short: as §1

[9] = test system: E. coli KA780; experiment: Checkerboard microdilution synergy with fosfomycin; type: cell-based, Escherichia coli
[10] = test system: E. coli KA780; experiment: Broth microdilution MIC and MBC; type: cell-based; conditions: Escherichia coli; for MIC: KA780, 24 h; for MBC: KA780, read-out: MBC/MIC
[11] = test system: E. faecalis KA247; experiment: Checkerboard microdilution synergy with fosfomycin; type: cell-based, Enterococcus faecalis
[12] = test system: bacterial isolates; experiment: Time-kill kinetics, bacterial isolates; type: cell-based; conditions: at MIC
In short: (§2)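 Untreated organisms served as controls. Bacteria were sampled at 0, 2, 4, 6, 8, 12, 18 and 24 h, and fungi at 0, 2, 4, 6, 8, 18, 24 and 48 h. Counts were made by plate count and plotted as log10 CFU mL−1 versus time.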

[13] = test system: P. mirabilis KA320; experiment: Broth microdilution MIC and MBC; type: cell-based; conditions: Proteus mirabilis; for MIC: KA320, 24 h; for MBC: KA320, read-out: MBC/MIC
[14] = test system: S. aureus KA112; experiment: Broth microdilution MIC and MBC; type: cell-based; conditions: Staphylococcus aureus; for MIC: KA112, 24 h; for MBC: KA112, read-out: MBC/MIC
[15] = test system: MDR microbial isolates; experiment: Time-kill kinetics, whole panel; type: cell-based; conditions: all pathogenic isolates
In short: as §2

[16] = test system: fungal isolates; experiment: Time-kill kinetics, fungal isolates; type: cell-based; conditions: at MIC
In short: as §2

[17] = test system: S. aureus KA112; experiment: Agar well-diffusion, inhibition zone; type: cell-based, Staphylococcus aureus; conditions: for zone of inhibition at 10 µM: Staphylococcus aureus, KA112, read-out: Average diameter of inhibition zone (ZI)
In short: as §1

[18] = test system: BNL: mouse normal liver cells; experiment: SRB cytotoxicity assay on normal cells; type: cell-based
In short: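 Mouse normal liver BNL cells were grown in DMEM with 10% heat-inactivated FBS, penicillin and streptomycin, at 37 °C in 5% CO2. […] SRB assay: 10% TCA fixation at 4 °C for 1 h, 0.4% SRB for 10 min at room temperature, 1% acetic acid washes, 10 mM Tris solubilisation, absorbance at 540 nm. Mean of three, with SD.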

[19] = test system: E. faecalis KA247; experiment: Broth microdilution MIC and MBC; type: cell-based; conditions: Enterococcus faecalis, KA247, 24 h
[20] = test system: fosfomycin-resistant (FO-R) E. coli KA780; experiment: SEM of outer membrane integrity; type: cell-based; conditions: at MIC, compared with DMSO
[21] = test system: C. albicans KA205; experiment: Broth microdilution MIC and MFC; type: cell-based; conditions: Candida albicans; for MIC: KA205, 24 h; for MFC: KA205, read-out: MFC/MIC
[22] = Physical and chemical stability after gamma irradiation; type: physicochemical; conditions: gamma radiation 3.0 kGy to 20.0 kGy
In short: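 Compound powders in sterile tubes were irradiated by a 60Co source at 3.0, 5.0, 7.0, 10.0, 15.0 and 20.0 kGy, at a dose rate of 0.9 kGy h−1. Non-irradiated and irradiated samples were checked for physical and chemical changes by UV-VIS spectrophotometry at 560 nm.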

[23] = target: E. coli MurA enzyme (Escherichia coli, UniProt P0A749); experiment: MurA enzyme inhibition assay; type: biochemical; conditions: for remaining activity at 100 µM: read-out: RA (residual activity), at 100 μM
E. coli MurA enzyme, sequence (P0A749 whole entry): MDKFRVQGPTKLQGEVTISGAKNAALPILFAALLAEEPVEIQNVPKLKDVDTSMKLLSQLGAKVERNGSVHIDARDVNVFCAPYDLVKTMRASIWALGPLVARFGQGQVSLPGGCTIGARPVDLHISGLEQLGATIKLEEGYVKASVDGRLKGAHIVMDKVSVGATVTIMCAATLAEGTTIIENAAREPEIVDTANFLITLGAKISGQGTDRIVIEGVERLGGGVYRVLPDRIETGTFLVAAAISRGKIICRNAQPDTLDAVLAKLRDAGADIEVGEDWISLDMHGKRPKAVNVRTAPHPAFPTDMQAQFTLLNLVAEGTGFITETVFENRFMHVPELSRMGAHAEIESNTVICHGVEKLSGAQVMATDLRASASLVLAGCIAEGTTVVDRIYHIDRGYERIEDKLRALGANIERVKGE

[24] = test system: C. tropicalis KA205; experiment: Checkerboard microdilution synergy with fluconazole; type: cell-based, Candida tropicalis
[25] = test system: MDR bacterial and fungal isolates; experiment: Broth microdilution MIC/MBC/MFC, whole panel; type: cell-based; conditions: bactericidal/fungicidal if MBC or MFC not greater than four times the MIC
[26] = 10 μM (DMSO), mean of three ± SEM

O=[N+]([O-])c1ccc(-c2nn(-c3ccccc3)c3sc(NC(c4ccccc4O)P(=O)(Oc4ccccc4)Oc4ccccc4)nc23)cc1 (stereo not shown) [Compound 5a, Diphenyl((2-hydroxyphenyl)((3-(4-nitrophenyl)-1-phenyl-1H-pyrazolo[4,3-d]thiazol-5-yl)amino)methyl)phosphonate]
Average diameter of inhibition zone (ZI) [1, 26]: 22 ± 0.76 mm
MIC [2]: 0.125 µg/mL (≈ 0.185 µM)
MFC [2]: 1 µg/mL (≈ 1.48 µM)
combination effect [3]: S (FICI ≤ 0.5 (synergism))
Fractional inhibitory concentration index (ΣFICI) ([3]; combination with fosfomycin): 0.5
combination effect [4]: S (FICI ≤ 0.5 (synergism))
Fractional inhibitory concentration index (ΣFICI) ([4]; combination with fosfomycin): 0.25
Average diameter of inhibition zone (ZI) [5, 26]: 22 ± 0.43 mm
Average diameter of inhibition zone (ZI) [6, 26]: 24 ± 0.20 mm
Average diameter of inhibition zone (ZI) [7, 26]: 23 ± 0.44 mm
Average diameter of inhibition zone (ZI) [8]: 25 ± 0.28 mm
combination effect [9]: S (FICI ≤ 0.5 (synergism))
Fractional inhibitory concentration index (ΣFICI) ([9]; combination with fosfomycin): 0.25
MIC [10]: 0.06 µg/mL (≈ 0.0888 µM)
MBC [10]: 0.5 µg/mL (≈ 0.74 µM)
combination effect [11]: S (FICI ≤ 0.5 (synergism))
Fractional inhibitory concentration index (ΣFICI) ([11]; combination with fosfomycin): 0.5
time of maximum killing rate [12]: 6 h
MIC [13]: 0.125 µg/mL (≈ 0.185 µM)
MBC [13]: 0.5 µg/mL (≈ 0.74 µM)
MIC [14]: 0.06 µg/mL (≈ 0.0888 µM)
MBC [14]: 0.5 µg/mL (≈ 0.74 µM)
microbial reduction relative to the initial inoculum [15]: ≥ 3 log10
time of maximum killing rate / maximum reduction in cell counts [16]: 16 h
Average diameter of inhibition zone (ZI) [17, 26]: 24 ± 0.51 mm
IC50 [18]: > 100 µM
MIC [19]: 0.125 µg/mL (≈ 0.185 µM)
effect on outer membrane (SEM image) [20]: perturbation in the membrane and distinct ruptures of the OM integrity
MIC [21]: 0.125 µg/mL (≈ 0.185 µM)
MFC [21]: 0.5 µg/mL (≈ 0.74 µM)
physical changes (odor, color, clarity, solubility, and form) after irradiation [22]: no changes occurred
stability of the chemical structure after irradiation ([22]; UV-VIS spectrophotometer): confirmed the stability of the chemical structure
IC50 ([23]; IC50, preincubation 0 min): 41 µM
IC50 ([23]; IC50, preincubation 10 min): 3.8 µM
remaining activity at 100 µM ([23]; preincubation 10 min): 0%
combination effect [24]: S (FICI ≤ 0.5 (synergism))
Fractional inhibitory concentration index (ΣFICI) ([24]; combination with fluconazole): 0.5

O=[N+]([O-])c1ccc(-c2nn(-c3ccccc3)c3sc(NC(c4cccs4)P(=O)(Oc4ccccc4)Oc4ccccc4)nc23)cc1 (stereo not shown) [Compound 6a, Diphenyl(((3-(4-nitrophenyl)-1-phenyl-1H-pyrazolo[4,3-d]thiazol-5-yl)amino)(thiophen-2-yl)methyl)phosphonate]
zone of inhibition at 10 µM ([1]; Candida albicans, KA205, read-out: Average diameter of inhibition zone (ZI)): 20 ± 0.89 mm
MIC [2]: 0.5 µg/mL (≈ 0.751 µM)
MFC [2]: 1 µg/mL (≈ 1.5 µM)
zone of inhibition at 10 µM ([5]; Candida tropicalis, KA205, read-out: Average diameter of inhibition zone (ZI)): 20 ± 0.2 mm
zone of inhibition at 10 µM [6]: 18 ± 0.74 mm
zone of inhibition at 10 µM [7]: 18 ± 0.5 mm
zone of inhibition at 10 µM [8]: 19 ± 0.66 mm
MIC [10]: 1 µg/mL (≈ 1.5 µM)
MBC [10]: 0.5 µg/mL (≈ 0.751 µM)
MIC [13]: 2 µg/mL (≈ 3 µM)
MBC [13]: 1 µg/mL (≈ 1.5 µM)
MIC [14]: 1 µg/mL (≈ 1.5 µM)
MBC [14]: 1 µg/mL (≈ 1.5 µM)
zone of inhibition at 10 µM [17]: 19 mm
MIC [19]: 2 µg/mL (≈ 3 µM)
MIC [21]: 0.5 µg/mL (≈ 0.751 µM)
MFC [21]: 0.5 µg/mL (≈ 0.751 µM)

COc1cccc2c1C(=O)c1c(O)c3c(c(O)c1C2=O)C[C@@](O)(C(=O)CO)C[C@@H]3O[C@H]1C[C@H](N)[C@H](O)[C@H](C)O1 [DOX, Doxorubicin, reference compound]
IC50 [18]: 14.7 µM

C[C@@H]1O[C@@H]1P(=O)(O)O [FO, fosfomycin, reference compound]
zone of inhibition at 10 µM [6]: 17 ± 0.34 mm
zone of inhibition at 10 µM [7]: 19 ± 0.13 mm
Average diameter of inhibition zone (ZI) [8]: 11 ± 0.23 mm
zone of inhibition at 10 µM [8]: 11 mm
MIC [10]: 256 µg/mL (≈ 1850 µM)
MBC [10]: 1 µg/mL (≈ 7.24 µM)
MIC [13]: 16 µg/mL (≈ 116 µM)
MBC [13]: 1 µg/mL (≈ 7.24 µM)
MIC [14]: 8 µg/mL (≈ 57.9 µM)
MBC [14]: 0.4 µg/mL (≈ 2.9 µM)
bactericidal/fungicidal effect [25]: bactericidal and fungicidal activities
zone of inhibition at 10 µM [17]: 18 ± 0.32 mm
MIC [19]: 8 µg/mL (≈ 57.9 µM)
IC50 ([23]; IC50, preincubation 0 min): 52 ± 0.33 µM
IC50 ([23]; IC50, preincubation 10 min): 12.7 µM
RA (residual activity) ([23]; at 100 μM, preincubation 0 min): 52 ± 0.55%
remaining activity at 100 µM ([23]; preincubation 0 min): < 60%
remaining activity at 100 µM ([23]; preincubation 10 min): 10 ± 0.92%
